In ChEMBL document CHEMBL1137181, “Synthesis and DP-IV inhibition of cyano-pyrazoline derivatives as potent anti-diabetic agents” (Bioorg Med Chem Lett, 2004):

Key:
Dipeptidyl peptidase 4 [1] = molecular target: Dipeptidyl peptidase 4 (Rattus norvegicus, UniProt P14740); assay: Inhibitory concentration against rat dipeptidyl peptidase IV
Procedure, shortened: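 Rat plasma (20 µL) as enzyme source, incubated 1 h at room temperature, pH 7.8, with Ala-Pro-AFC (40 µM) ± inhibitor dissolved in DMSO (5% final in assay). Released AFC read by fluorescence (ex 360 nm, em 485 nm). IC50 obtained by curve analysis.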

Dipeptidyl peptidase 4 [2] = molecular target: Dipeptidyl peptidase 4 (Sus scrofa, UniProt P22411); assay: Inhibitory concentration against dipeptidyl peptidase IV of porcine kidney; assay type: functional, tissue-based
Procedure, shortened: (§1)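 DP-IV activity from Caco-2 cells or porcine kidney, measured as AFC fluorescence (ex 360 nm, em 485 nm) liberated from Ala-Pro-AFC with or without inhibitor. Compounds in DMSO, 5% in assay mixture. IC50 obtained by curve analysis.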

[3] = molecular target: Dipeptidyl peptidase 4 (Mus musculus) (UniProt P28843); assay: Effective dose for inhibition of dipeptidyl peptidase IV in mice after 1 hr subcutaneous administration; assay type: functional, organism-based
Dipeptidyl peptidase 4 [4] = molecular target: Dipeptidyl peptidase 4 (Homo sapiens, UniProt P27487); assay: Inhibitory concentration against dipeptidyl peptidase IV in Caco-2 cell assay; assay type: functional, cell-based; procedure, shortened: as §1
Chain of Dipeptidyl peptidase 4 (Homo sapiens, UniProt P27487) (P27487 whole entry): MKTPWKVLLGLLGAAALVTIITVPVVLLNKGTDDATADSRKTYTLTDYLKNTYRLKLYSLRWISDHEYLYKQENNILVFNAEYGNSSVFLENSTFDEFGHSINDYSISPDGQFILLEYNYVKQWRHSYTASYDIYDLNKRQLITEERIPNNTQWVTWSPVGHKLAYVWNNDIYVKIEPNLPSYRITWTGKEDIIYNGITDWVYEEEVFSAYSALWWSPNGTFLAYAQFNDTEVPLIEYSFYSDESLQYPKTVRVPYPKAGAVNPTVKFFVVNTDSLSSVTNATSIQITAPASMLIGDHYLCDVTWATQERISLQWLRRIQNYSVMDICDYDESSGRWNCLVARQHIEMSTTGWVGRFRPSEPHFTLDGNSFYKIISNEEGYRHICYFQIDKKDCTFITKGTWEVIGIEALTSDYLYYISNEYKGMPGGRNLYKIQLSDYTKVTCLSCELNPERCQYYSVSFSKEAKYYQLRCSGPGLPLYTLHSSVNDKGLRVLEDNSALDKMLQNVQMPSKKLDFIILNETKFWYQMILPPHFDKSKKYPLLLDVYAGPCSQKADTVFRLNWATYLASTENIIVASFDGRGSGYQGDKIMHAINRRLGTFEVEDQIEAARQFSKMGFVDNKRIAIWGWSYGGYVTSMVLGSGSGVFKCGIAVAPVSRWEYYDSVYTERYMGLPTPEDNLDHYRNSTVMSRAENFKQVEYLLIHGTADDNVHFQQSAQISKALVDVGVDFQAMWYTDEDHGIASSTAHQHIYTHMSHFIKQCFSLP

Chain of Dipeptidyl peptidase 4 (Sus scrofa, UniProt P22411) (P22411 whole entry): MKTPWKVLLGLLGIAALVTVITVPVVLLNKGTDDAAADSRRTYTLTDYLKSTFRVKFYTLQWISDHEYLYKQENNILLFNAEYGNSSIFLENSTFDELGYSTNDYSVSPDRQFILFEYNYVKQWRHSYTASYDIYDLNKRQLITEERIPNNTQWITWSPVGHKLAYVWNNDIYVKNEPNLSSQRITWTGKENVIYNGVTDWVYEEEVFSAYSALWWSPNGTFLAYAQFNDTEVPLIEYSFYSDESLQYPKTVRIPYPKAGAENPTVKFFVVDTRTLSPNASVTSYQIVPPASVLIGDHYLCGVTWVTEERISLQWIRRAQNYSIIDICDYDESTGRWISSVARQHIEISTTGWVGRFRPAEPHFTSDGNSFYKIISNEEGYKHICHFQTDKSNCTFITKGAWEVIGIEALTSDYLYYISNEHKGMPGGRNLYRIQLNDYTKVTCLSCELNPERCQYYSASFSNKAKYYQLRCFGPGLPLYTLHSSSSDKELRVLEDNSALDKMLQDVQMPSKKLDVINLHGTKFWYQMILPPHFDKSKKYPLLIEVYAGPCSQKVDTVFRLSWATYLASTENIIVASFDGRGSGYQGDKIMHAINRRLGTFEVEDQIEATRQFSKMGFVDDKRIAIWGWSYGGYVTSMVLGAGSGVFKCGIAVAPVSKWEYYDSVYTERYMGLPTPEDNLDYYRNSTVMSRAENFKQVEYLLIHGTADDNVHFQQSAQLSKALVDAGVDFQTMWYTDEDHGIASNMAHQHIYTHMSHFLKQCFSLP
Chain of Dipeptidyl peptidase 4 (Rattus norvegicus, UniProt P14740) (P14740 whole entry): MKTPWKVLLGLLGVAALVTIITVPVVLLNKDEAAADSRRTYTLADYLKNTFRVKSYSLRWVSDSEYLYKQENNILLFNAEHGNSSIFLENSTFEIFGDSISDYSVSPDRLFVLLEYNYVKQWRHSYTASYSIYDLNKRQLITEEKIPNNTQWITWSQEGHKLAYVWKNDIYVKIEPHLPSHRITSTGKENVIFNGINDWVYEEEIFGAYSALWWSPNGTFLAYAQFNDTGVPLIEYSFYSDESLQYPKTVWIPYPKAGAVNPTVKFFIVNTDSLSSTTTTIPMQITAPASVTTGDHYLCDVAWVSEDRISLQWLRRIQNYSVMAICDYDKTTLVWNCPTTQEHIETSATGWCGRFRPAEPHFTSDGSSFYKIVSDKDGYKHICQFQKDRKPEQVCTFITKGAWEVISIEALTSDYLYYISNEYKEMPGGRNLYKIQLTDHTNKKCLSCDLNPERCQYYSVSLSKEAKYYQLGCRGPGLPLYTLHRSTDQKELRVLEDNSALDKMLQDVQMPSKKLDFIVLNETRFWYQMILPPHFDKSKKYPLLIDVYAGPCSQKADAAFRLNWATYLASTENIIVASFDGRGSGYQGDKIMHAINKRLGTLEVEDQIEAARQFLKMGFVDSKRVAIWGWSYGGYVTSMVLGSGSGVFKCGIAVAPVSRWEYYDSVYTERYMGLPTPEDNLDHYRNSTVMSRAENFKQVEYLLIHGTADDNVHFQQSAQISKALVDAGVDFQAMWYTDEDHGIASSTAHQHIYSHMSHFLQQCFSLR
Chain of Dipeptidyl peptidase 4 (Mus musculus) (P28843 whole entry, looked up): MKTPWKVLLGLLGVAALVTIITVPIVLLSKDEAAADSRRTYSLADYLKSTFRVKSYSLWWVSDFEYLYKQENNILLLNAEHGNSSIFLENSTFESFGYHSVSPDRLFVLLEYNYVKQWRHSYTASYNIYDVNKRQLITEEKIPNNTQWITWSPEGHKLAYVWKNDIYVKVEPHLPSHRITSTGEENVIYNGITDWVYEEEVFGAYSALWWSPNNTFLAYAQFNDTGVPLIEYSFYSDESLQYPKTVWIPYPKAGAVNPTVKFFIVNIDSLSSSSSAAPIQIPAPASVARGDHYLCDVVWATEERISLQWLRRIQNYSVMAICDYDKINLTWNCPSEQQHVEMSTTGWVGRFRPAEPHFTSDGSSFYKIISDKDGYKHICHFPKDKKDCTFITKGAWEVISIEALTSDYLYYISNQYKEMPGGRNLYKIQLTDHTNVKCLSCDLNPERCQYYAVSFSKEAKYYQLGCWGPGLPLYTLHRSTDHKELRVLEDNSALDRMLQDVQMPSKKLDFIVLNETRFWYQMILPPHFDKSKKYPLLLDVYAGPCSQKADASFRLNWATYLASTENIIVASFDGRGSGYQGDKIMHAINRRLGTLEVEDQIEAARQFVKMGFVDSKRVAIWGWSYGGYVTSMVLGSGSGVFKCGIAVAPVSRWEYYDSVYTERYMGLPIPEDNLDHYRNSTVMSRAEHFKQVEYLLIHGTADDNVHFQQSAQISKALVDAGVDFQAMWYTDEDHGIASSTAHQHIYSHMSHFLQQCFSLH

Compound | IC50 (Dipeptidyl peptidase 4 [1]) [nM] | also measured
CC(C)[C@@H](N)C(=O)N1N=CCC1C#N (stereo partly drawn) | 1900 | 
N#CC1CC=NN1C(=O)CNC1CCC(Nc2ccc([N+](=O)[O-])cn2)CC1 (stereo not drawn) | 1200 | 
CCC(C)[C@@H](N)C(=O)N1N=CCC1C#N (stereo partly drawn) | 220 | IC50 (Dipeptidyl peptidase 4 [2]): 80 nM; ED50 [3]: 16.1 mg/kg; IC50 (Dipeptidyl peptidase 4 [4]): 130 nM
N#CC1CC=NN1C(=O)CNC1CCCCC1 (stereo in doubt; 5c) | 2800 | 
N#CC1CC=NN1C(=O)[C@H](CCCCN)NC(=O)OCc1ccccc1 (stereo partly drawn) | 660 | 
N#Cc1ccc(NCCNCC(=O)N2NCC[C@H]2C#N)nc1 | 60 | 
CC(C)C[C@H](N)C(=O)N1N=CCC1C#N (stereo partly drawn) | 4300 | 
CC(C)(C)NCC(=O)N1N=CCC1C#N (stereo in doubt; 5a) | 24400 | 
N#Cc1ccc(NCCNCC(=O)N2N=CC[C@@H]2C#N)nc1 | 5200 | IC50 (Dipeptidyl peptidase 4 [2]): 6820 nM
N#CC1CC=NN1C(=O)CNC1CCCCC1 (stereo in doubt; 1g) | 2300 | 
N#CC1CC=NN1C(=O)CNC1CCCCCCC1 (stereo not drawn) | 2600 | 
N#Cc1ccc(NCCNCC(=O)N2N=CC[C@H]2C#N)nc1 | 360 | IC50 (Dipeptidyl peptidase 4 [2]): 440 nM
N#CC1CC=NN1C(=O)CNC1CCC(NC(=O)c2ccccc2)CC1 (stereo not drawn) | 4400 | 
N#CC1CC=NN1C(=O)CNC12CC3CC(CC(C3)C1)C2 (stereo not drawn) | 1500 | 
N#CC1CC=NN1C(=O)CNCCNc1ccc([N+](=O)[O-])cn1 (stereo not drawn) | 1200 | 
N#CC1CC=NN1C(=O)CNC1CCCC1 (stereo not drawn) | 1300 | 
N#CC1CC=NN1C(=O)CNC1CC2CCC1C2 (stereo not drawn) | 2100 | 
N#CC1CC=NN1C(=O)CNC1C2CC3CC(C2)CC1C3 (stereo not drawn) | 3200 | 
C[C@@H](N)C(=O)N1N=CCC1C#N (stereo partly drawn) | 1200 | 
N#CC1CC=NN1C(=O)CNC12CC3CC(CC(O)(C3)C1)C2 (stereo not drawn) | 6400 | 
N#Cc1ccc(NCCNCC(=O)N2N=CCC2C#N)nc1 (stereo not drawn) | 800 | IC50 (Dipeptidyl peptidase 4 [2]): 960 nM; ED50 [3]: 4.1 mg/kg
